Only some compounds are listed: those with a hit (about 1.3% of all), similar ones and a draw of the others.
PAD4 inh: inhibitors of human PAD4; inhibition, % at 6.36 µM; recombinant PAD4, RCA probe fluorescence polarization; 0.41% of 330,000 active; AID 485272; Q9UM07;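 active = percent inhibition above a cutoff equal to the mean of all tested compounds plus 3 SD, cut at about 15% in these data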
PME-1 primary: blocks human protein phosphatase methylesterase 1 | recombinant PME-1, FP-Rh probe fluorescence polarization | Q9Y570 | 0.53% of 320,000 active | inhibition, % at 5.9 µM;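 active = inhibition above the campaign mean of all compounds plus 3 SD, cut at about 26% in these data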;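 note: competitive labeling of PME-1 active site by serine hydrolase directed probe; inhibitors block probe labeling so polarization falls and inhibition rises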
Target sequence (Q9Y570 whole entry, looked up): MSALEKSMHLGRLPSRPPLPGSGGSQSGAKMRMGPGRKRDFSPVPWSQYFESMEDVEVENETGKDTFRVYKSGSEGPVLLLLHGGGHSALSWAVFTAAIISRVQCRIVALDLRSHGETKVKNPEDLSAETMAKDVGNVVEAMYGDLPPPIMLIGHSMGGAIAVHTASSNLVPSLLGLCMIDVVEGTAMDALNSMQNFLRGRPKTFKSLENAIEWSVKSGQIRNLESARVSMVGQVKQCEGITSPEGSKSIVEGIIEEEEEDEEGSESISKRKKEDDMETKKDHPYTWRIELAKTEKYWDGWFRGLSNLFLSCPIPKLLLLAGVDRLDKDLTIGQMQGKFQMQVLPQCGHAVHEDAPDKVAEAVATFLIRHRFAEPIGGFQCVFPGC
Fam108B inh: blocks mouse Fam108B hydrolase in RBBP9 counter-screen. recombinant Fam108B, FP-Rh probe fluorescence polarization. inhibition, % at 9.51 µM. 0.33% of 300,000 active;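 active = inhibition above the screen mean inhibition plus 3 SD, computed separately per campaign, cut at about 18% in these data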;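 note: inhibitors lower polarization as less probe binds the enzyme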
LYPLA1 counter: blocks human lysophospholipase 1, a PME1 counter-screen; recombinant LYPLA1, FP-Rh probe fluorescence polarization; inhibition, % at 5.9 µM; 0.16% of 320,000 active; AID 2174;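 active = inhibition above the mean of all tested compounds plus 3 SD, set per campaign, cut at about 14% in these data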;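 note: inhibitors block serine hydrolase probe labeling of LYPLA1 so polarization falls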
RBBP9 inhibitor: blocks human serine hydrolase RBBP9; O75884; recombinant RBBP9, FP-Rh probe fluorescence polarization; inhibition, % at 7.94 µM; 0.2% of 220,000 active;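 active = inhibition above the campaign mean of all tested compounds plus 3 SD, cut at about 14% in these data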
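Test system – recombinant human RBBP9 · Input – RBBP9 2.5 µM in dispensing solution, pre-mixing · Medium – Tris buffer pH 8.0, NaCl, Pluronic · Schedule – preincubation 30 min plus labeling 45 min at 25 °C · Measured by – fluorescence polarization · Measure – % inhibition · Controls – DMSO and no-protein wells · Replicates – one well per compound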
LYPLA2 inh: LYPLA2 (human) inhibition in PME1 counter-screen; recombinant LYPLA2, FP-Rh probe fluorescence polarization; inhibition, % at 5.9 µM; 0.38% of 320,000 active; AID 2177;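 active = inhibition above the screen-wide mean plus 3 SD, limit set per campaign, cut at about 26% in these data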
A number is an active result.

`N=c1sccn1CC(=O)Nc1cc(S(=O)(=O)N2CCCC2)ccc1Cl` gave PAD4 inh inactive, PME-1 primary inactive, Fam108B inh inactive, LYPLA1 counter inactive, RBBP9 inhibitor inactive and LYPLA2 inh inactive.
Screening C/C(=N/OC(=O)c1ccccc1)c1oc(C)nc1C returned PAD4 inh inactive, PME-1 primary inactive, Fam108B inh inactive, LYPLA1 counter inactive, RBBP9 inhibitor inactive and LYPLA2 inh inactive.
CN(CC(=O)NCc1cccs1)S(=O)(=O)c1cccc2cccnc12 was read as PAD4 inh inactive, PME-1 primary inactive, Fam108B inh inactive, LYPLA1 counter inactive, RBBP9 inhibitor inactive and LYPLA2 inh inactive.
Screening CNC[C@@H]1Oc2ccc(NS(=O)(=O)c3ccc(Cl)cc3)cc2C(=O)N([C@H](C)CO)C[C@@H]1C returned PAD4 inh inactive.
Cc1ccc(CCN2CC(C(=O)NC(C)C)CC2=O)cc1 (configuration not stated) was read as PAD4 inh inactive, PME-1 primary inactive, Fam108B inh inactive, LYPLA1 counter inactive and LYPLA2 inh inactive.
For Oc1ccc(-c2cnc(-c3ccc(O)cc3)nc2)cc1 the results were PAD4 inh inactive, PME-1 primary 35.7, Fam108B inh inactive, LYPLA1 counter inactive and LYPLA2 inh inactive.
`CC1CCCN(CCCNC(=O)c2cn(C)c3ccc(S(=O)(=O)N(C)C4CCCCC4)cc3c2=O)C1` (configuration not stated) gave PAD4 inh inactive, PME-1 primary inactive, Fam108B inh inactive, LYPLA1 counter inactive and LYPLA2 inh inactive.
For Nc1cc(Cl)nnc1Cl the results were RBBP9 inhibitor inactive.
For O=C1c2cccc3c([N+](=O)[O-])ccc(c23)C(=O)N1c1ccc(Cl)cn1 the results were PAD4 inh inactive, PME-1 primary 27.6, Fam108B inh inactive, LYPLA1 counter inactive, RBBP9 inhibitor inactive and LYPLA2 inh inactive.
For COc1ccccc1N1CCN(CC(=O)Nc2ccccc2C(=O)NCCc2ccccc2)CC1 the results were PAD4 inh inactive, PME-1 primary inactive, LYPLA1 counter inactive and LYPLA2 inh inactive.
Screening Cc1ccc(Nc2c([N+](=O)[O-])ccc3c2=NC2(CCCCC2)N=3)cc1 returned PAD4 inh inactive, PME-1 primary 31.2, Fam108B inh inactive, LYPLA1 counter inactive, RBBP9 inhibitor inactive and LYPLA2 inh inactive.
Screening CN(/N=C\c1ccc(O)c(O)c1)c1nc(-c2ccccc2)cc(-c2ccccc2)n1 returned PAD4 inh inactive, PME-1 primary inactive, Fam108B inh 21.4, LYPLA1 counter inactive, RBBP9 inhibitor inactive and LYPLA2 inh inactive.
CCOC(=O)C(C)On1c(-c2ccccc2)nc2ccc([N+](=O)[O-])cc21 (configuration not stated) was read as PAD4 inh inactive, PME-1 primary 27.4, Fam108B inh inactive, LYPLA1 counter inactive, RBBP9 inhibitor inactive and LYPLA2 inh inactive.
For C=CC[C@@H](CC(=O)N(CCO)Cc1ccccc1)C(=O)NCCOC(=O)[C@H](CC=C)CC(=O)OC(C)(C)C the results were PAD4 inh inactive.
`Cc1ccc(NC(=O)CN2C(=O)CSc3ccc(S(=O)(=O)N4CCCCC4)cc32)cc1` gave PAD4 inh inactive, PME-1 primary inactive, Fam108B inh inactive, LYPLA1 counter inactive and LYPLA2 inh inactive.
Screening COc1ccc(NC(=O)CSc2nc3nc(-c4cccs4)cc(C(F)(F)F)c3c(=O)[nH]2)c(OC)c1 returned PAD4 inh inactive, PME-1 primary 45.7, Fam108B inh inactive, LYPLA1 counter inactive, RBBP9 inhibitor inactive and LYPLA2 inh inactive.
O=C(CN(C(=O)c1csnn1)c1cccc(Cl)c1)NCCc1ccccc1 was read as PAD4 inh inactive, PME-1 primary inactive, Fam108B inh inactive, LYPLA1 counter inactive and LYPLA2 inh inactive.
`COc1ccccc1Nc1nc(-c2sc(NC(=O)c3ccc([N+](=O)[O-])cc3)nc2C)cs1` gave PAD4 inh inactive, PME-1 primary inactive, Fam108B inh 24.8, LYPLA1 counter inactive, RBBP9 inhibitor inactive and LYPLA2 inh inactive.
COc1cccc(C(=O)Oc2ccc(/C=N/Nc3ccc(C(=O)O)cc3)cc2OC)c1 was read as PAD4 inh inactive, PME-1 primary 31.7, Fam108B inh inactive, LYPLA1 counter inactive and LYPLA2 inh inactive.

High-throughput results: PubChem BioAssay, The Scripps Research Institute Molecular Screening Center
